Compounds with a hit are over-represented: about 4.9% of the library has one in this group of screens.
HSF1 inh: HSF1 inhibition; activity change, negative = inhibition, % at 7.5 µM (by protocol); hit rate 0.77% among 300,000; AID 2098; NIH3T3-HGL HSE-luciferase, MG132-induced, luminescence 8 h; hits give low values;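 active = more than half of replicate wells show activity change below -50%, luminescence cut by over half; inconclusive = some wells, but at most half, below -50%; inactive = no replicate well below -50%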;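 also: luciferase reports HSF-1 transcriptional activity via heat shock element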
HSF-1 act: increases HSF-1 driven luciferase reporter signal; hit rate 1.7% among 300,000; AID 504408; activation, % at 9 µM; NIH3T3-HGL HSF-1 luciferase reporter, MG132, 8 h; 100% = twice DMSO control signal;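 active = mean replicate activation of at least 50% with a set share of replicates each reaching 50%; inconclusive = only one of those two conditions met; inactive = mean below 50% and too few replicates reaching it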
CHT PAM: human CHT allosteric activation | Q9GZV3 | CHT-expressing cells, membrane potential dye, choline EC20; hits give high values; LV-AA mutant CHT in HEK293 cells | B-score at 10 µM | hit rate 0.49% among 310,000 | AID 488977;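 active = initial fluorescence not abnormally high and integrated response B-score, plate-corrected, over 3 SD above library mean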
PHOSPHO1 inh: PHOSPHO1 (human) inhibition; recombinant PHOSPHO1, absorbance phosphatase assay; AID 1565; hit rate 1.1% among 290,000; Q8TCT1; inhibition, % at 13.3 µM; in the data active = inhibition above about 60%
Target sequence (Q8TCT1 whole entry, looked up): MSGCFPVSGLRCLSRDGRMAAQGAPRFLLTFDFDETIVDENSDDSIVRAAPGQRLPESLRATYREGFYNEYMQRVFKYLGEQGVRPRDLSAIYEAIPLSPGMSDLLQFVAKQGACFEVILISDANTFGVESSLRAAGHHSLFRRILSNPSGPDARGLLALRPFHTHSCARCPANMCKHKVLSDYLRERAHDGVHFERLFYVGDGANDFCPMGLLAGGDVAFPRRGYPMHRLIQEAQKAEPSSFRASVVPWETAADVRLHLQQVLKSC
CHT inh: inhibits the human high affinity choline transporter. Q9GZV3. CHT-expressing cells, membrane potential dye, choline response; hits give low values. B-score at 10 µM. hit rate 0.86% among 310,000. AID 488975;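 active = B-score over 3 SD under the library average, and starting fluorescence ratio not unusually high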;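 also: choline stimulus applied at its EC90 after an EC20 pre-addition; B-score computed on integrated fluorescence ratio after choline addition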
Hep lipid drop: hepatic lipid droplet formation modulation; AML12 mouse hepatocytes, oleate lipid droplets, BODIPY imaging; AID 1656; hit rate 0.4% among 240,000; inhibition, % at 6.5 µM;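 active = lipid droplet intensity inhibited by at least 50%, with more than 500 cells counted; inconclusive = wells with under 300 cells, treated as cytotoxic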
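Assay system: AML12 hepatocytes (mouse) / Also added: 100 µM oleic acid challenge / Times: overnight treatment with compound plus oleate / Detection: high-content imaging of BODIPY-stained droplets and DAPI nuclei / Evaluation: % inhibition of lipid droplet signal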
Of the large screens only hits and unclear results are named; the others gave an inactive call; ! = not active in a repeat.

Cc1cccc(-n2cnc3c(c2=O)c2nc4ccccc4nc2n3Cc2ccco2)c1	HSF-1 act 104
COC(=O)c1ccccc1NC(=O)c1cc[n+]([O-])cc1	none
COc1ccc(NC(=S)N2CCc3ccccc3C2)cc1	HSF-1 act 60.9
O=c1[nH]c2ccccc2nc1-c1c[nH]c2ccccc12	none (no result: Hep lipid drop)
O=C(O)c1ccc(-c2sc(Nc3ccccc3)n[n+]2-c2ccccc2)cc1	none (no result: Hep lipid drop)
CC1OC(Nc2cccc3ccccc23)C(O)C(O)C1O (stereo not given)	HSF1 inh -96.2 (no result: Hep lipid drop)
CC(C)COC(=O)c1cc(-c2ccc(/C=N/n3cnnc3)o2)ccc1Cl	none
c1cnc(N2CC[N+]3(CCCC3)CC2)nc1	none (no result: Hep lipid drop)
Cc1cccc(NC(=O)c2cc(=O)[nH]c3ccccc23)c1	none (no result: PHOSPHO1 inh)
CCOC(=O)N1CCC(NC(=O)c2ccc(CNS(=O)(=O)c3ccc(F)cc3)cc2)CC1	none (no result: Hep lipid drop)
CCc1ccc2nc(NC3=NCN(CCN4CCOCC4)CN3)nc(C)c2c1	none (no result: HSF1 inh, HSF-1 act, CHT PAM, CHT inh, Hep lipid drop)
Cc1c(C(=O)NC2CCCCC2)oc2ccc(F)cc12	none
Cc1cc(C)cc(NC(=O)CN2C(=O)NC(C)(c3ccccc3)C2=O)c1 (stereo not given)	HSF-1 act 86 (no result: Hep lipid drop)
CCn1ncc(Br)c1C(=O)Nc1ccc(C(C)C)cc1	HSF-1 act 59
O=C(NC1CCS(=O)(=O)C1)/C(=C/c1ccc(Cl)cc1)NC(=O)c1ccccc1 (stereo not given)	PHOSPHO1 inh 181
Cc1cccc(C(C)C)c1NC(=O)COC(=O)CCN1C(=O)C2CC=CCC2C1=O (stereo not given)	PHOSPHO1 inh 70
COc1cccc(/C=c2\sc3nc(-c4cccs4)nn3c2=O)c1OC	PHOSPHO1 inh 71 (no result: Hep lipid drop)
Cc1ccc(C(=O)/C=C/Nc2ccc([N+](=O)[O-])cc2Br)cc1	none (no result: Hep lipid drop)
Oc1ccccc1-c1nnc(COc2ccc(Cl)cc2Cl)o1	none
CN1/C(=C\C(=O)c2cncc(Br)c2)C(C)(C)c2ccccc21	none
c1ccc(-c2nc3c(ccc4ccccc43)[nH]2)nc1	HSF-1 act 58.3
Cc1ccc(-n2ncc(Br)c(Br)c2=O)cc1	HSF1 inh -85 (no result: CHT PAM, CHT inh)
O=C(Nc1ccccc1NC(=O)c1ccccc1F)c1ccccc1F	HSF-1 act 58 (no result: Hep lipid drop)
Cc1ccc(NC(=O)C2CCN(S(=O)(=O)c3ccc4[nH]c(=O)oc4c3)CC2)cc1F	none
C/C(=N\Nc1ccc([N+](=O)[O-])cc1)c1ccco1	HSF-1 act 55
FC(F)Sc1ccc(N=C2NN=C(c3ccc4c(c3)OCCO4)CS2)cc1	PHOSPHO1 inh 64 (no result: Hep lipid drop)
O=C(NC1CCCC1)c1csc2c1CCCC2	none (no result: Hep lipid drop)
CC(C)(C)C(=O)OCc1nc(-c2ccc3c(c2)OCCO3)cs1	HSF1 inh -52.2
CCc1ccc2[nH]c(=O)c(C(c3nnnn3CCOC)N3CCN(c4ccccc4)CC3)cc2c1 (stereo not given)	PHOSPHO1 inh 86 (no result: Hep lipid drop)
O=C1NCC2=C1C(c1ccc(Br)cc1)Nc1ccccc1N2 (stereo not given)	HSF-1 act 51 (no result: Hep lipid drop)
N#Cc1c(-c2ccc3c(c2)OCO3)csc1N	HSF1 inh -81
Cc1cc(C)c2[nH]c(=O)c(CN(CC3CCCO3)S(=O)(=O)c3ccc4c(c3)OCCO4)cc2c1 (stereo not given)	HSF-1 act 59 (no result: Hep lipid drop)
C=C1c2cc(C)c(C)cc2NC(=O)N1c1ccccc1	none
CCOc1ccccc1C(=O)NC1CC2CCCC(C1)N2Cc1ccc(C)cc1 (stereo not given)	none
CCOc1ccc(OCC)c(C2C(C#N)=C(N)N(c3cccnc3)C3=C2C(=O)CC(C)(C)C3)c1 (stereo not given)	none
c1ccc(CSc2ncn(-c3ccccc3)n2)cc1	none (no result: Hep lipid drop)
COc1cccc(C(=O)NCCOc2cc(C)cc(C)c2)c1	none
Cn1c(COc2ccccc2Br)nc2ccccc21	HSF-1 act 70
COc1ccc(Cn2c(O)c(C=Nc3ccccc3C(=O)O)c3ccccc3c2=O)cc1	none
O=C(Nc1cccc2cccnc12)c1ccccc1Cl	HSF-1 act 91 (no result: PHOSPHO1 inh, Hep lipid drop)
CCCCn1c(SCC(=O)NC(C)CC)nc2ccc(N3CCOCC3)cc2c1=O (stereo not given)	PHOSPHO1 inh 60.5 (no result: Hep lipid drop)
O=C(Nc1ccncc1)Nc1ccccc1Cl	none
COC(=O)c1ccccc1NC(=O)NC1CCC(C)CC1 (stereo not given)	none
COCCNC(=O)CCc1nnc(C2(c3ccc(Cl)cc3)CCC2)o1	HSF1 inh -56
COc1ccc(N=C2NN=C(c3ccc4c(c3)OCCO4)CS2)cc1	PHOSPHO1 inh 98
CCOC(=O)c1ccc2nc(NC(=O)c3cccs3)sc2c1	none
OCc1cc(C(O)CNCCCCCCOCCCCc2ccccc2)ccc1O (stereo not given)	CHT inh -5.78!
Cc1sc2nc3n(c(=O)c2c1C)NC(=O)CC3	none
COc1cc(NC(=S)N2CCCC2)cc(OC)c1	none (no result: HSF1 inh, HSF-1 act)
N#C/C(=C\c1ccc[nH]1)C(=O)Nc1ccccc1[N+](=O)[O-]	HSF-1 act 61
COc1ccc(S(=O)(=O)N2CCOCC2)cc1NC(=O)CSc1n[nH]c(C(C)C)n1	PHOSPHO1 inh 62.9
CN(C)/C=C1\C=C2C(=O)c3ccccc3N2C1=O	none
O=C(Nc1cccc(Br)c1)c1cc2ccccc2o1	HSF-1 act 86 (no result: Hep lipid drop)
COc1cc([N+](=O)[O-])cc(/C=N/NC(=O)c2ccc(NC(=O)c3ccc(C)cc3)cc2)c1O	HSF1 inh -58.3 (no result: CHT PAM, CHT inh)
Cn1c(=O)c(=O)n(C)c2cc(S(=O)(=O)N3CCCCC3)ccc21	none
CCc1ccc(CN(C)C(=O)c2cc(COc3c(F)cccc3F)on2)cc1	none
O=C(O)c1ccccc1C(=O)Nc1ccccn1	none
O=C(NC1CCCC1)c1cc(-c2ccc(Cl)cc2Cl)on1	none
Cc1cc(=O)[nH]c2ccccc12	none (no result: Hep lipid drop)
CC(=O)Nc1ccc(SCC(=O)c2cc(C)n(-c3ccccc3)c2C)cc1	HSF1 inh -68
COc1ccccc1Nc1nc(-c2sc(NC(=O)C(C)(C)C)nc2C)cs1	PHOSPHO1 inh 67 (no result: Hep lipid drop)
O=C(/C=C/c1ccc2c(c1)OCO2)Nc1nc2ccccc2s1	none
Cc1ccc(C(=O)Nc2ccc3nc(C)sc3c2)s1	HSF-1 act 56.1
O=c1c(Br)c(Br)cnn1-c1ccccc1	none (no result: HSF1 inh, HSF-1 act, CHT PAM, CHT inh)
CNc1nc(OCC(F)(F)F)nc(N2CCOCC2)n1	none
CCC(C)C(=O)Nc1nc(C)c(-c2csc(Nc3ccc(Cl)cc3)n2)s1 (stereo not given)	none (no result: Hep lipid drop)
CCN(C(=O)c1cccc(S(=O)(=O)N2CCCCC2)c1)C1CCS(=O)(=O)C1 (stereo not given)	HSF-1 act 57 (no result: CHT PAM, PHOSPHO1 inh, CHT inh, Hep lipid drop)
Cn1c(COc2ccc(F)cc2)nnc1SCC(=O)NC1CC1	none
COc1ccc(CNC(=S)Nc2ccc3nc(N4CCOCC4)cc(C)c3c2)cc1	none
O=C(Nc1ncccn1)C1CCCN1S(=O)(=O)c1ccc(Cl)c(Cl)c1 (stereo not given)	none
O=C(Nc1nc2cc3c(cc2s1)OCO3)c1ccco1	none (no result: HSF1 inh, HSF-1 act, CHT PAM, CHT inh)
